Article PMC6598221 (Saudi Pharmaceutical Journal : SPJ, 2019)

Target: trypsin from porcine pancreas (Sus scrofa, UniProt P00761)
Test: trypsin inhibition assay
Format: biochemical
Outline: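 Porcine pancreatic trypsin. Test compound stock diluted twofold in 50 mM Tris buffer (20 mM CaCl2, pH 8.2). Trypsin and BAPNA added at final 40 and 160 µg/mL, incubated at 37 °C for 12 min, stopped with 30% acetic acid, A410 read. IC50 derived from % inhibition. Caffeic and tannic acids were reference inhibitors. Means ± standard errors; one-way ANOVA with Tukey's test, p < 0.05.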

trypsin from porcine pancreas, sequence (P00761 9-231): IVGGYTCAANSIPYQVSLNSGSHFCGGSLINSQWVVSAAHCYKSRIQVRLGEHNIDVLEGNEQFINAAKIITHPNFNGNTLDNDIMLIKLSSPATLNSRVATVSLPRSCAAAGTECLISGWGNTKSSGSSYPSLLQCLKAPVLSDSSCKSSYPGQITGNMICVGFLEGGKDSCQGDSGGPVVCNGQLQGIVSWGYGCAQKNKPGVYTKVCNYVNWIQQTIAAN

IC50 | IC50 trypsin inhibition | Compound
40.6 mM |  | O=C(O)/C=C/c1ccc(O)c(O)c1 [caffeic acid]
 | 75.66 µg/mL | tannic acid
